The assay concerns Mycobacterium tuberculosis variant bovis. Description: Antimycobacterial activity against Mycobacterium bovis AN5 assessed as growth inhibition after 6 days by luciferase reporter gene assay. Format: functional. The settings on record: AN5, 144 h. The gist of the method: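 Mycobacteria carrying the pSMT1 luciferase reporter plasmid. Compounds came from 10 mM DMSO stocks and were serially diluted in 7H9 + 10% FCS. Thawed bacteria were filtered, recovered 1 h at 37 °C, then added at 50 000 RLU/mL. After 6 days of culture, light was read for 10 s after adding 1% n-decanal. Triplicates were run, and MIC50 was the concentration giving 50% growth inhibition.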
A general note: Reporter assays use an easily measured gene product as a stand-in for the process of interest.

≈ marks a conversion by molar mass, not a printed value.

Consider `O=Cc1ccc(OCCCOc2ccc(C=O)cc2)cc1`, for which the MIC50 worked out at 2.65 µM (≈ 0.753 µg/mL). The value for `O=Cc1ccc(OCCCCOc2ccc(C=O)cc2)cc1` was 2.51 µM (≈ 0.749 µg/mL). The figure for `O=Cc1ccc(OCCCCCOc2ccc(C=O)cc2)cc1` is 1.69 µM (≈ 0.528 µg/mL); for `O=Cc1ccc(OCCCCCCOc2ccc(C=O)cc2)cc1` it is 0.94 µM (≈ 0.307 µg/mL); for `O=Cc1ccc(OCCCCCCCOc2ccc(C=O)cc2)cc1` it is 0.97 µM (≈ 0.33 µg/mL). The value for `O=Cc1ccc(OCCCCCCCCOc2ccc(C=O)cc2)cc1` was 0.95 µM (≈ 0.337 µg/mL). Take `O=Cc1ccc(OCCCCCCCCCOc2ccc(C=O)cc2)cc1`: the MIC50 was found to be 1.01 µM (≈ 0.372 µg/mL). Take `O=Cc1ccc(OCCCCCCCCCCOc2ccc(C=O)cc2)cc1`: the MIC50 turned out to be 0.81 µM (≈ 0.31 µg/mL). The figure for `O=Cc1ccc(OCCCCCCCCCCCOc2ccc(C=O)cc2)cc1` is 0.71 µM (≈ 0.282 µg/mL). The value for `O=Cc1ccc(OCCCCCCCCCCCCOc2ccc(C=O)cc2)cc1` was 0.64 µM (≈ 0.263 µg/mL); that for `O=Cc1ccc(OCOc2ccc(C=O)cc2)cc1` was 2.93 µM (≈ 0.751 µg/mL); that for `O=Cc1ccc(OCCOc2ccc(C=O)cc2)cc1` was 2.41 µM (≈ 0.651 µg/mL).

With `NNC(=O)c1ccncc1` [ISONIAZID], the MIC50 is less than 0.1 µM.

The MIC50 is the lowest concentration that inhibits either 50% of growth or 50% of the strains tested, depending on the study.
